Experimental data published in ChEMBL document CHEMBL2177043, “HIV-1 X4 activities of polycationic "viologen" based dendrimers by interaction with the chemokine receptor CXCR4: study of structure-activity relationship” (J Med Chem, 2012).

Legend:
[1] = molecular target: T1, C-X-C chemokine receptor type 4 (Homo sapiens, UniProt P61073); experiment: Inhibition of anti-CXCR4 mAbs clone 12G5 binding to CXCR4 in human SUPT1 cells incubated for 30 mins by FACS
[2] = molecular target: C-C chemokine receptor type 5 (Homo sapiens, UniProt P51681); experiment: Antagonist activity against CCR5 expressed in U87.CD4.CCR5 cells assessed as inhibition of CCL3L1-induced calcium signaling incubated for 10 mins by FLIPR; type: functional, cell-based
In short: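 U87.CD4.CCR5 cells seeded at 2 × 10⁴/well on 0.2% gelatin the day before, loaded with 4 μM Fluo-3 AM for 45 min at 37 °C, washed, then preincubated with compounds at varied concentrations in assay buffer for 10 min at 37 °C. Stimulated with 10 ng/mL LD78β (CCL3L1); Ca²⁺ flux recorded by FLIPR.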

[3] = test system: Human immunodeficiency virus 1; experiment: Antiviral activity against X4 HIV1 NL4.3 infected in human MT4 cells assessed as inhibition of viral replication pre-incubated for 30 mins […]; type: functional, organism-based; conditions: Human immunodeficiency virus 1, NL4.3, MT4
[4] = Cytotoxicity against human MT4 cells by MTT assay; type: cell-based
[5] = molecular target: T1, C-X-C chemokine receptor type 4; experiment: Antagonist activity against CXCR4 expressed in U87.CD.CXCR4 cells assessed as inhibition of CXCL12-induced calcium signaling incubated for 10 mins by FLIPR; type: functional, cell-based
In short: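 U87.CD4.CXCR4 cells seeded at 2 × 10⁴/well on 0.2% gelatin the day before, loaded with 4 μM Fluo-3 AM for 45 min at 37 °C, washed, then preincubated with compounds at varied concentrations in assay buffer for 10 min at 37 °C. Challenged with 25 ng/mL CXCL12; Ca²⁺ flux followed over time by FLIPR.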

[6] = molecular target: T1, C-X-C chemokine receptor type 4; experiment: Inhibition of CXCL-12'AF647 binding to CXCR4 in human SUPT1 cells incubated for 15 mins by FACS; type: cell-based
In short: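 SupT1 cells (high CXCR4) washed, then incubated 15 min at room temperature with compounds at varied concentrations in HBSS containing 20 mM HEPES and 0.2% BSA, pH 7.4. CXCL12-AF647 added at 25 ng/mL final for 30 min at room temperature. Cells washed, fixed in 1% paraformaldehyde, and read by flow cytometry on FL4.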

[7] = test system: Human immunodeficiency virus 1; experiment: Antiviral activity against X4 HIV1 NL4.3 infected in human PBMC assessed as inhibition of viral replication pre-incubated for 30 mins measured 5 days post infection by MTT assay; type: functional, organism-based; conditions: Human immunodeficiency virus 1, NL4.3
In short: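 Human PBMC infected with HIV-1 NL4.3. IC₅₀ is the concentration inhibiting viral replication by 50%, averaged over two independent experiments. Cytotoxicity (CC₅₀, 50% loss of PBMC viability) evaluated in the same assay.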

[8] = molecular target: T1, C-X-C chemokine receptor type 4; experiment: Inhibition of anti-CXCR4 mAbs clone 173 binding to CXCR4 in human SUPT1 cells incubated for 30 mins by FACS
[9] = molecular target: T1, C-X-C chemokine receptor type 4; experiment: Inhibition of anti-CXCR4 mAbs clone 1D9 binding to CXCR4 in human SUPT1 cells incubated for 30 mins by FACS
[10] = Cytotoxicity against human PBMC cells by MTT assay; type: cell-based

T1 sequence (P61073 whole entry): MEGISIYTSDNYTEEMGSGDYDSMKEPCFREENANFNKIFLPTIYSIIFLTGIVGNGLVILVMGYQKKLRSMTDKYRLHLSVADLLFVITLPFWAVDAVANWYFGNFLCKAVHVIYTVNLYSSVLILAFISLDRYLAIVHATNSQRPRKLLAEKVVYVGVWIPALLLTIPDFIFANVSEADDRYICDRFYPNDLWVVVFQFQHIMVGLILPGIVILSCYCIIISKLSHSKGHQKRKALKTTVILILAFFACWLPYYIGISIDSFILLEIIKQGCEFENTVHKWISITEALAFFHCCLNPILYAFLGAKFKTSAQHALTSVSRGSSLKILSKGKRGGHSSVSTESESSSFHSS

Structure (SMILES): Cc1cn(CCC[n+]2ccc(-c3cc[n+](Cc4cc(C[n+]5ccc(-c6cc[n+](CCCn7cc(C)c(=O)[nH]c7=O)cc6)cc5)cc(C[n+]5ccc(-c6cc[n+](Cc7cc(C[n+]8ccc(-c9cc[n+](Cc%10cc(C[n+]%11ccc(-c%12cc[n+](CCCn%13cc(C)c(=O)[nH]c%13=O)cc%12)cc%11)cc(C[n+]%11ccc(-c%12cc[n+](CCCn%13cc(C)c(=O)[nH]c%13=O)cc%12)cc%11)c%10)cc9)cc8)cc(-[n+]8ccc(-c9cc[n+](-c%10cc(C[n+]%11ccc(-c%12cc[n+](Cc%13cc(C[n+]%14ccc(-c%15cc[n+](CCCn%16cc(C)c(=O)[nH]c%16=O)cc%15)cc%14)cc(C[n+]%14ccc(-c%15cc[n+](CCCn%16cc(C)c(=O)[nH]c%16=O)cc%15)cc%14)c%13)cc%12)cc%11)cc(C[n+]%11ccc(-c%12cc[n+](Cc%13cc(C[n+]%14ccc(-c%15cc[n+](CCCn%16cc(C)c(=O)[nH]c%16=O)cc%15)cc%14)cc(C[n+]%14ccc(-c%15cc[n+](CCCn%16cc(C)c(=O)[nH]c%16=O)cc%15)cc%14)c%13)cc%12)cc%11)c%10)cc9)cc8)c7)cc6)cc5)c4)cc3)cc2)c(=O)[nH]c1=O.F[P-](F)(F)(F)(F)F.F[P-](F)(F)(F)(F)F.F[P-](F)(F)(F)(F)F.F[P-](F)(F)(F)(F)F.F[P-](F)(F)(F)(F)F.F[P-](F)(F)(F)(F)F.F[P-](F)(F)(F)(F)F.F[P-](F)(F)(F)(F)F.F[P-](F)(F)(F)(F)F.F[P-](F)(F)(F)(F)F.F[P-](F)(F)(F)(F)F.F[P-](F)(F)(F)(F)F.F[P-](F)(F)(F)(F)F.F[P-](F)(F)(F)(F)F.F[P-](F)(F)(F)(F)F.F[P-](F)(F)(F)(F)F.F[P-](F)(F)(F)(F)F.F[P-](F)(F)(F)(F)F.F[P-](F)(F)(F)(F)F.F[P-](F)(F)(F)(F)F.F[P-](F)(F)(F)(F)F.F[P-](F)(F)(F)(F)F.F[P-](F)(F)(F)(F)F.F[P-](F)(F)(F)(F)F.F[P-](F)(F)(F)(F)F.F[P-](F)(F)(F)(F)F
- IC50 [1]: 236 nM
- IC50 [2]: 3660 nM
- IC50 [3]: 1.5 µg/mL
- CC50 [4]: 19 µg/mL
- IC50 [5]: 273 nM
- IC50 [6]: 207 nM
- IC50 [7]: 0.41 µg/mL
- IC50 [8]: 210 nM
- IC50 [9]: 326 nM
- CC50 [10]: 20 µg/mL

Structure (SMILES): CCc1cc[n+](-c2cc[n+](Cc3cc(C[n+]4ccc(-c5cc[n+](CC)cc5)cc4)cc(C[n+]4ccc(-c5cc[n+](Cc6cc(C[n+]7ccc(-c8cc[n+](Cc9cc(C[n+]%10ccc(-c%11cc[n+](CC)cc%11)cc%10)cc(C[n+]%10ccc(-c%11cc[n+](CC)cc%11)cc%10)c9)cc8)cc7)cc(-[n+]7ccc(-c8cc[n+](-c9cc(C[n+]%10ccc(-c%11cc[n+](Cc%12cc(C[n+]%13ccc(-c%14cc[n+](CC)cc%14)cc%13)cc(C[n+]%13ccc(-c%14cc[n+](CC)cc%14)cc%13)c%12)cc%11)cc%10)cc(C[n+]%10ccc(-c%11cc[n+](Cc%12cc(C[n+]%13ccc(-c%14cc[n+](CC)cc%14)cc%13)cc(C[n+]%13ccc(-c%14cc[n+](CC)cc%14)cc%13)c%12)cc%11)cc%10)c9)cc8)cc7)c6)cc5)cc4)c3)cc2)cc1.F[P-](F)(F)(F)(F)F.F[P-](F)(F)(F)(F)F.F[P-](F)(F)(F)(F)F.F[P-](F)(F)(F)(F)F.F[P-](F)(F)(F)(F)F.F[P-](F)(F)(F)(F)F.F[P-](F)(F)(F)(F)F.F[P-](F)(F)(F)(F)F.F[P-](F)(F)(F)(F)F.F[P-](F)(F)(F)(F)F.F[P-](F)(F)(F)(F)F.F[P-](F)(F)(F)(F)F.F[P-](F)(F)(F)(F)F.F[P-](F)(F)(F)(F)F.F[P-](F)(F)(F)(F)F.F[P-](F)(F)(F)(F)F.F[P-](F)(F)(F)(F)F.F[P-](F)(F)(F)(F)F.F[P-](F)(F)(F)(F)F.F[P-](F)(F)(F)(F)F.F[P-](F)(F)(F)(F)F.F[P-](F)(F)(F)(F)F.F[P-](F)(F)(F)(F)F.F[P-](F)(F)(F)(F)F.F[P-](F)(F)(F)(F)F.F[P-](F)(F)(F)(F)F
- IC50 [1]: 344 nM
- IC50 [2]: 12100 nM
- IC50 [3]: 0.9 µg/mL
- CC50 [4]: 34 µg/mL
- IC50 [5]: 538 nM
- IC50 [6]: 285 nM
- IC50 [7]: 0.12 µg/mL
- IC50 [8]: 203 nM
- IC50 [9]: 446 nM
- CC50 [10]: 100 µg/mL

Structure (SMILES): Cc1cn(CCC[n+]2ccc(-c3cc[n+](Cc4cc(C[n+]5ccc(-c6cc[n+](CCCn7cc(C)c(=O)[nH]c7=O)cc6)cc5)cc(C[n+]5ccc(-c6cc[n+](Cc7cc(C[n+]8ccc(-c9cc[n+](Cc%10cc(C[n+]%11ccc(-c%12cc[n+](CCCn%13cc(C)c(=O)[nH]c%13=O)cc%12)cc%11)cc(C[n+]%11ccc(-c%12cc[n+](CCCn%13cc(C)c(=O)[nH]c%13=O)cc%12)cc%11)c%10)cc9)cc8)cc(C[n+]8ccc(-c9cc[n+](Cc%10cc(C[n+]%11ccc(-c%12cc[n+](CCCn%13cc(C)c(=O)[nH]c%13=O)cc%12)cc%11)cc(C[n+]%11ccc(-c%12cc[n+](CCCn%13cc(C)c(=O)[nH]c%13=O)cc%12)cc%11)c%10)cc9)cc8)c7)cc6)cc5)c4)cc3)cc2)c(=O)[nH]c1=O.F[P-](F)(F)(F)(F)F.F[P-](F)(F)(F)(F)F.F[P-](F)(F)(F)(F)F.F[P-](F)(F)(F)(F)F.F[P-](F)(F)(F)(F)F.F[P-](F)(F)(F)(F)F.F[P-](F)(F)(F)(F)F.F[P-](F)(F)(F)(F)F.F[P-](F)(F)(F)(F)F.F[P-](F)(F)(F)(F)F.F[P-](F)(F)(F)(F)F.F[P-](F)(F)(F)(F)F.F[P-](F)(F)(F)(F)F.F[P-](F)(F)(F)(F)F.F[P-](F)(F)(F)(F)F.F[P-](F)(F)(F)(F)F.F[P-](F)(F)(F)(F)F.F[P-](F)(F)(F)(F)F
- IC50 [1]: 352 nM
- IC50 [2]: 1870 nM
- IC50 [3]: 1.8 µg/mL
- CC50 [4]: 10 µg/mL
- IC50 [5]: 279 nM
- IC50 [6]: 231 nM
- IC50 [7]: 0.89 µg/mL
- IC50 [8]: 403 nM
- IC50 [9]: 516 nM
- CC50 [10]: 20 µg/mL

Structure (SMILES): c1cc(CN2CCCNCCNCCCNCC2)ccc1CN1CCCNCCNCCCNCC1 [PLERIXAFOR]
- CC50 [4]: > 10 µg/mL
- CC50 [10]: > 10 µg/mL
